PGC1a acetyl inh: lowers PGC1a acetylation signal in U2OS cells | AlphaScreen anti-acetyl-lysine; with virally co-expressed GCN5 acetyltransferase | inhibition, % at 15.6 µM | hit rate 0.17% among 350,000;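 active = every replicate shows inhibition of at least 40%; inconclusive = mean inhibition at least 40% but some replicate below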
DENV2 CPE rescue: protects cells from dengue virus 2 cytopathic effect | DENV2-infected cells, cytopathic effect rescue, plate reader | hit rate 1.7% among 350,000 | CPE inhibition, % at 9.99 µM | AID 651640; in the data active = CPE inhibition above about 20%, passing the limit was not always enough; inconclusive = no clear call, values can overlap the other calls; tested in BHK-21 cells
S100A4 inh HTS: S100A4-myosin IIA interaction inhibition | inhibition, % at 10.7 µM | P26447 | hit rate 0.14% among 360,000 | S100A4/TAMRA-MyoIIA peptide fluorescence polarization;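 active = mean inhibition of at least 70% across replicates, with every replicate also reaching that level; inconclusive = mean inhibition reaches 70% but some replicates fall short; inactive = mean inhibition below 70%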
Target sequence (P26447 whole entry, looked up): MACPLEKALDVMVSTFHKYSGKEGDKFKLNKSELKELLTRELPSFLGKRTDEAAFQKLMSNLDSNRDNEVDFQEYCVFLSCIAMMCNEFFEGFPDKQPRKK
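Test system: S100A4 monomer protein. Medium: HEPES buffer with Ca2+, pH 7.2. Reagent: fluorescent myosin IIA peptide, 5 nM. Compound dosing: single-point compound testing. Timing: 5 min between mix addition and reading. Benchmarks: DMSO neutral and TFP positive wells.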
SIRT5 inh: inhibitors of human sirtuin-5 desuccinylase; Q9NXA8; Purified SirT5, succinyl-peptide AMC, trypsin-coupled fluorescence; inhibition, % at 15 µM; hit rate 1.1% among 330,000; AID 652115; in the data active = inhibition above about 15%; inconclusive = no clear call, values can overlap the other calls
Target sequence (Q9NXA8 whole entry, looked up): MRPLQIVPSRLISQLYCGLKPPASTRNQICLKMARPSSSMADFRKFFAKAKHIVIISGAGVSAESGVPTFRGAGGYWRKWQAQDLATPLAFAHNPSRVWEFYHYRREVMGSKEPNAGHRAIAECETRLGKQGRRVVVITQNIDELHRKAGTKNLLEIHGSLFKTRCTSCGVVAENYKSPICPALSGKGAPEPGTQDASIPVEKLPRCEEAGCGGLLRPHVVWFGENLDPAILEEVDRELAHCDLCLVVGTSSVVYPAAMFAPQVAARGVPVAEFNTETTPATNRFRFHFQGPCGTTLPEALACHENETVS
Statin myotox sup: protects C2C12 myotubes from simvastatin toxicity. ATP luminescence, 48 h; scaled: DMSO 0, geranylgeraniol control 100. AID 602340. rescue of ATP level, % at 7.49 µM. hit rate 0.78% among 330,000;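 active = mean ATP rescue above about 67%, or every replicate alone reaching that limit, limit read from the data, passing the limit was not always enough; inconclusive = no clear call, values can overlap the other calls; inactive = mean under the limit and some replicate under it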;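 note: myotubes were challenged with 10 µM simvastatin during compound exposure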
Hits are given with their value; – = inactive; ? = inconclusive; · = no result given; ! = not active in a repeat. Only some compounds are listed: those with a hit (about 2.9% of all), similar ones and a draw of the others.

SMILES	PGC1a acetyl inh	DENV2 CPE rescue	S100A4 inh HTS	SIRT5 inh	Statin myotox sup
CCCN1[C@@H]2Cn3c(ccc(-c4ccccc4)c3=O)[C@H]1[C@@H](C(=O)OC)[C@@H]2CO	·	–	–	–	–
COC(=O)C1=C(c2ccc(OC(F)(F)F)cc2)C[C@@H]2CC[C@H]1N2C(=O)NC1CCCCC1	·	37.5	–	–	–
CCCNC(=O)[C@H]1[C@H](CO)[C@H]2Cn3c(cccc3=O)[C@@H]1N2CCC	·	·	·	·	–
CC(=O)OC1(c2ccc(C)cc2)CN2CCC1c1ccccc12 (stereo not given)	–	·	·	·	–
COc1ccc(/C=C2/C(=O)N(Cc3ccco3)C(=O)N(C(C)C)C2=O)cc1	·	–	–	25	·
O=C(c1ccc(CNS(=O)(=O)c2ccc(Br)cc2)cc1)N1CCC2(CC1)OCCO2	–	37	–	–	–
CC(C)[C@H](NC(=O)N1C[C@H]2C[C@@H](C1)c1cccc(=O)n1C2)C(=O)Nc1ccccc1F	–	58.2	–	·	–
CCN(CC)c1ccc(/C=C/[N+](=O)[O-])cc1	·	–	–	–	–
O=C(O)[C@@H]1[C@@H](CO)[C@@H]2Cn3c(ccc(-c4cccnc4)c3=O)[C@H]1N2S(=O)(=O)c1ccccc1F	·	–	–	–	–
C[C@@H]1C(=O)O[C@H]2[C@H](O)[C@]34[C@@H]5OC(=O)[C@]3(OC3OC(=O)[C@H](O)C34[C@H](C(C)(C)C)[C@@H]5O)[C@@]12O (stereo not given in full)	–	41.7	–	–	–
CN(C)c1ccc(/C=C2/C(=O)NC(=O)N(Cc3ccco3)C2=O)cc1	–	–	–	31	–
Clc1ccc([C@H]2CC3CCC2N3)cn1 (stereo not given in full)	·	49!	–	·	·
CN(C)[C@@H]1C(=O)C(C(N)=O)=C(O)[C@@]2(O)C(=O)C3=C(O)c4c(O)cccc4[C@@](C)(O)[C@H]3[C@H](O)[C@@H]12	–	–	–	41	–
C[C@@H]1CN([C@@H](C)CO)C(=O)CCCn2nncc2CO[C@@H]1CN(C)C(=O)Oc1ccc2ccccc2c1	–	–	–	–	–
CC=Cc1ccc2n(c1=O)C[C@@H]1[C@@H](CO)[C@H](C(=O)O)[C@H]2N1S(=O)(=O)c1ccccc1F (mixture of isomers)	·	–	–	–	–
Cc1sc2ccccc2c1CC1=NCCN1	·	–	–	–	–
CCN(CC)c1ccc(/C=C2/C(=O)NC(=O)N(Cc3ccco3)C2=O)cc1	–	·	·	·	–
O=C(c1ccc(CNS(=O)(=O)c2ccccc2)cc1)N1CCC2(CC1)OCCO2	–	·	·	·	–
O=C(Cc1cccnc1)N1CCCCN2[C@H](CO)[C@H](c3ccc(C#CC4(O)CCCC4)cc3)[C@@H]2C1	–	–	–	–	–
COC(=O)C12OCC34C(CC5C(C)=C(O)C(=O)CC5(C)C3C(O)C1O)OC(=O)C(OC(=O)/C=C(\C)C(C)C)C24 (stereo not given)	86	–	–	·	·
COC(=O)C1=C(c2ccc(F)cc2OCc2ccccc2)C[C@@H]2CC[C@H]1N2C(=O)NCc1ccc(OC)cc1	–	–	–	·	84
c1ccc(CN2Cc3ccccc3-n3nncc3C2)nc1	–	–	–	–	–
COc1ccc(CCNC2(C#N)CCCCC2)cc1OC	84	–	–	–	–
O=C(CN1CCN(Cc2ccc(Cl)cc2)C1=O)N1CCC2(CC1)OCCO2	–	·	·	·	86.8
O=C1NC(=O)N(c2ccccc2F)C(=O)/C1=C/c1ccc(Sc2nc3ccccc3[nH]2)o1	·	–	171	23	·
SMILES	PGC1a acetyl inh	DENV2 CPE rescue	S100A4 inh HTS	SIRT5 inh	Statin myotox sup
COc1ccc(C#Cc2ccc([C@H]3[C@H](CO)N4CCCCN(C(=O)Cc5cccnc5)C[C@@H]34)cc2)cc1	–	–	–	–	·
Cc1ccc2nc(N3CCC(C(=O)N4CCC5(CC4)OCCO5)CC3)sc2c1	–	·	·	·	–
NCCc1c[nH]c2ccccc12	–	63	–	·	–
COC(=O)C1=C(c2ccc(OC(F)(F)F)cc2)C[C@@H]2CC[C@H]1N2C(=O)NCCNC(C)=O	·	–	–	·	–
CCCCOC(=O)c1ccccc1N	–	–	–	·	–
CCCCN1C(=N)C(CC)(CC)C(=O)NC1=O	·	23.6	–	–	·
O=C(Cc1cccnc1)N1CCCCN2[C@H](CO)[C@H](c3ccc(C#CC4CCCC4)cc3)[C@H]2C1	–	–	–	–	–
N#Cc1ccc(CN2Cc3ccccc3-n3nncc3C2)cc1	–	109	–	–	–
C=C1C(=O)O[C@@H]2C[C@@H](C)[C@@H]3C=CC(=O)[C@@]3(C)[C@@H](O)[C@H]12	47	–	–	–	–
C[C@]12C[C@H](O)[C@@H](O)C[C@@H]1CC[C@@H]1[C@@H]2CC[C@]2(C)C(=O)CC[C@@H]12	–	33.4	–	–	–
CCC(c1ccc(C)cc1)N1C(=O)C2C3CCC(O3)C2C1=O (stereo not given)	–	25.3	–	–	–
C[C@@H]1CN([C@@H](C)CO)C(=O)CCCn2nncc2CO[C@H]1CN(C)C(=O)Oc1ccc2ccccc2c1	–	50.2!	–	–	–
O=C(CN1CC(c2ccccc2)CC1=O)Nc1ccccc1 (stereo not given)	–	115	–	·	–
CC=Cc1ccc2n(c1=O)C[C@@H]1[C@@H](CO)[C@H](C(=O)OC)[C@H]2N1CC1CCOCC1 (mixture of isomers)	·	–	–	–	–
COc1cc(CN2CCN(C(=O)Cc3ccccc3)CC2)cc(OC)c1OC	·	–	–	15	–
COC(=O)[C@H]1[C@H](CO)[C@H]2Cn3c(ccc(/C=C/c4ccccc4)c3=O)[C@@H]1N2C(=O)C1CCC1	·	–	–	–	–
CC=Cc1ccc2n(c1=O)C[C@H]1[C@H](CO)[C@@H](C(=O)OC)[C@@H]2N1C(=O)CC (mixture of isomers)	·	–	–	–	–
CCOC(=O)[C@@H]1[C@@H]2NC(=S)N[C@@]1(C)Oc1ccccc12	–	–	–	–	·
O=C(Cc1cccnc1)N1CCCCN2[C@H](C1)[C@H](c1ccc(C#CC3CCCC3)cc1)[C@@H]2CO	–	–	–	–	–
COc1ccc(OC(=O)N(C)C[C@@H]2OCc3cnnn3CCCC(=O)N([C@H](C)CO)C[C@H]2C)cc1	–	–	–	–	–
CC=Cc1ccc2n(c1=O)C[C@H]1[C@H](CO)[C@@H](C(=O)OC)[C@@H]2N1S(=O)(=O)c1ccccc1C (mixture of isomers)	–	–	–	–	–
Cc1cccc(S(=O)(=O)N2[C@@H]3Cn4c(ccc(-c5cccc(F)c5)c4=O)[C@H]2[C@@H](C(=O)O)[C@@H]3CO)c1	·	·	·	·	–
CC=Cc1ccc2n(c1=O)C[C@@H]1[C@@H](CO)[C@H](C(=O)OC)[C@H]2N1C(=O)CC1CC1 (mixture of isomers)	–	·	–	–	–

Screening data: PubChem BioAssay, Broad Institute
